Source: PubChem BioAssay (several laboratories)
CASP6 VEID inh = inhibitors of human caspase-6. AID 686996. inhibition, % at 12.5 µM. purified caspase-6, Z-VEID-R110 cleavage fluorescence. 350,000 compounds, 0.53% hits. P55212;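 active means mean inhibition across replicates at least about 35%, with every replicate also reaching that limit, limit read from the data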
Target sequence (P55212 24-179 limits assumed): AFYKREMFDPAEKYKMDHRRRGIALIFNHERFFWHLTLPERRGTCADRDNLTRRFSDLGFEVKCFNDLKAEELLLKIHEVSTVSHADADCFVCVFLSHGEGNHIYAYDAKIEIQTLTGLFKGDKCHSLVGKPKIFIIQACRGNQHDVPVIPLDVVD
Target sequence (P55212 194-293 limits assumed): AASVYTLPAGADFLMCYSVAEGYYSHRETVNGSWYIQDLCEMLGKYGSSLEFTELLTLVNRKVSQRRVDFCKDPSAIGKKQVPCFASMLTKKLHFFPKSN
Scp-1 inhibitor = inhibitors of human Scp-1 phosphatase; Recombinant Scp1, phosphopeptide, malachite green phosphate absorbance; inhibition, % at 20 µM; 340,000 compounds, 0.88% hits;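 active means inhibition above about 50% at 20 µM, limit read from the data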
Target sequence (Q9GZU7 76-261 limits assumed): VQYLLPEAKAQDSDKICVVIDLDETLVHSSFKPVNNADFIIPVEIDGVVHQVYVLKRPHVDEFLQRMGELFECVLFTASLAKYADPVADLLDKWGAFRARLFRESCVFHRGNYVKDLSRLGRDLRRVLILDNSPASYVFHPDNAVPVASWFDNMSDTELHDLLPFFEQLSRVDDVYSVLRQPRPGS
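assay system = SCP-1 phosphatase catalytic domain, residues 76-261 | buffer or medium = 50 mM Tris acetate pH 5.5, 0.005% Tween-20, 10 mM MgCl2 | incubation = enzyme reaction 45 min at room temperature, colour 5 min, stabilisation 30 min | signal = Phosphate-binding colour reagent, absorbance read at 630 nm | measure = % inhibition at 20 µM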
SUMO1 PPI mod = modulators of human SUMO1-mediated protein-protein interactions; P63165; inhibition, % at 20 µM; 360,000 compounds, 0.33% hits; SUMO1 binding to a labelled peptide, TR-FRET, 1 h; in the data active means inhibition above about 37%
Target sequence (P63165 whole entry, looked up): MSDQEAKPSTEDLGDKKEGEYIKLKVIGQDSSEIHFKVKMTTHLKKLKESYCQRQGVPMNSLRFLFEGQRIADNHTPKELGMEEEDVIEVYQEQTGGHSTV
LMPTP block = LMPTP (human) inhibition; recombinant LMPTP-A, OMFP fluorogenic substrate, fluorescence intensity; AID 651560; 360,000 compounds, 0.22% hits; P24666; inhibition, % at 20 µM;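 active means compounds that cut the enzyme signal by at least half of the control window in the single-dose screen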
Target sequence (P24666 whole entry, looked up): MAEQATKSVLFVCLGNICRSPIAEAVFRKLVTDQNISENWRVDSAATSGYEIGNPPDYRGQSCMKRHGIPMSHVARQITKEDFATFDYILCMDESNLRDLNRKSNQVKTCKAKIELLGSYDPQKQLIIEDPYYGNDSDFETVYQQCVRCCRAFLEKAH
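Test system: LMPTP-A phosphatase enzyme. Amount: LMPTP-A at 0.625 nM final in the reaction. Reagent: OMFP substrate, 400 µM final. Times: 50 min at room temperature. Signal: endpoint fluorescence intensity from OMFP dephosphorylation. Read-out basis: % inhibition. Benchmarks: no-enzyme and uninhibited controls.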
DNMT1 inh = blocks human DNA methyltransferase DNMT1 | P26358 | 360,000 compounds, 0.83% hits | DNMT1 molecular beacon, Hinp1I cleavage, fluorescence | inhibition (reported as % activation of signal), % at 10 µM; in the data active means inhibition above about 50%
STEP block = STEP (human) phosphatase inhibition | inhibition, % at 20 µM | recombinant STEP, OMFP fluorogenic substrate, fluorescence | 360,000 compounds, 0.25% hits | AID 588621 | P54829;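 active means inhibition at 20 µM, scaled per plate between control wells, above about 37%, limit read from the data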
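Measure: Control-normalized % inhibition with plate pattern correction | Test system: STEP phosphatase, cell-free reaction | Medium: pH 6.0 Bis-Tris with DTT and Tween 20 | Technique: Fluorescence, 480/540 nm | Times: Reaction 20 min, ambient temperature | Doses: Single compound dose of 20 µM, 1% DMSO final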
Beacon interf DR = beacon fluorescence artifact, dose response counter-screen. shares compounds with DNMT1 inh. molecular beacon fluorescence, spectral interference counter-screen. IC50, µM. 200 tested, under 10 active. AID 602382; call rule not given here
DNMT1 inh conf = DNMT1 inhibition confirmation, single concentration | shares compounds with DNMT1 inh | DNMT1 molecular beacon HinP1I cleavage, fluorescence | inhibition, % at 10 µM | 2,300 compounds, 8% hits;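 active means average inhibition of at least 30% in the single-concentration confirmation test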
DNMT1 interf = counter-screen for DNMT1 inhibitors: spectral interference | activation (fluorescence interference), % at 10 µM | shares compounds with DNMT1 inh | AID 602387 | DNMT1 molecular beacon spectral interference counterscreen, fluorescence 485/520 | 2,300 compounds, 1% hits;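 active means activation of at least 30% at 10 µM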;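 further: DNMT1 catalytic domain with a HinP1I cleavage step and a FAM/dabcyl DNA beacon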
Each line names hits and unclear results; the compound was inactive in the other large screens (follow-up assays come after a bar, where shown). Sampled rows, rich in hits. Any-hit rate of the full collection: about 1.7%.

CCN(C(=O)COC(=O)c1nccnc1N)c1cccc2ccccc12	DNMT1 inh 61 | DNMT1 inh conf inactive | DNMT1 interf inactive
O=C(CCc1nc2ccccc2c(=O)[nH]1)OCc1nnc(-c2ccccc2)o1	none (no result: CASP6 VEID inh)
O=C(Nc1ccc(NC(=O)c2cccs2)c(Cl)c1)c1ccco1	none
CCCC(=O)NC(c1ccc(OC)cc1)c1c(O)ccc2ccccc12 (stereo not given)	none
Cc1ccc(C)c(Cn2nnc3c(=O)[nH]c(C(=O)NCc4ccco4)nc32)c1	DNMT1 inh 52 | DNMT1 inh conf inactive | DNMT1 interf inactive
O=C(c1cc(=O)c2ccccc2o1)N1CCCc2ccccc21	DNMT1 inh 84 | DNMT1 inh conf inactive | DNMT1 interf inactive
O=C1OC(N2C(=O)CC[C@H]2C(=O)Nc2ccc(Br)cc2F)c2ccccc21 (stereo not given in full)	none
COc1ccc(/C=C2\SC(N)=NC2=O)cc1Br	none
NC(=O)c1ccc(NCCc2ccco2)cc1	none (no result: Scp-1 inhibitor)
O=C(Nc1ccccc1Cl)N1CCCN(c2nc(-c3ccccc3)ns2)CC1	none
COc1ccccc1-c1n[nH]nc1C1=CC(=O)C[C@H](c2ccc(F)cc2)C1	none (no result: Scp-1 inhibitor)
COc1ccc(-c2nc(CCNC(=O)c3ccco3)cs2)cc1OC	DNMT1 inh 83 | DNMT1 inh conf inactive | DNMT1 interf inactive
O=C(C[C@H]1C[C@H](C(=O)N2CCCCC2)[C@@]2(CCc3ccccc3)c3[nH]c4ccc(Cl)cc4c3CCN2C1=O)NCCC1=CCCCC1	DNMT1 inh 61 | DNMT1 inh conf inactive | DNMT1 interf inactive
O=C(CN1C(=O)/C(=C/c2ccco2)SC1=S)Nc1ccc(O)c(C(=O)O)c1	Scp-1 inhibitor 63, SUMO1 PPI mod 84, DNMT1 inh 87, STEP block 60 | DNMT1 inh conf inactive | DNMT1 interf inactive
O=C(Nc1ccc(NC(=O)c2sc3ccccc3c2Cl)cc1Cl)c1ccco1	DNMT1 inh 75 (no result: CASP6 VEID inh) | DNMT1 inh conf inactive | DNMT1 interf inactive
CCOC(=O)C1Nc2ccc(Br)cc2C2C=CCC12 (stereo not given)	none
NCCCC[C@@H]1NC(=O)c2cc([N+](=O)[O-])cc(F)c2NCCCC[C@@H](C(N)=O)NC(=O)CNC1=O	DNMT1 inh 104 | DNMT1 inh conf inactive | DNMT1 interf inactive
Cc1ccc(CSc2nnc(SCC(=O)N/N=C/C=C/c3ccco3)s2)cc1	DNMT1 inh 52 (no result: CASP6 VEID inh) | DNMT1 inh conf inactive | DNMT1 interf inactive
COc1ccc(-c2c(C#Cc3ccc(N(C)C)cc3)c3ccccc3n2C)cc1	DNMT1 inh 57 | DNMT1 inh conf inactive | DNMT1 interf inactive
O=C(c1coc(=O)c(Br)c1)N1CCCc2ccccc21	DNMT1 inh 58 (no result: CASP6 VEID inh) | DNMT1 inh conf inactive | DNMT1 interf inactive
CCOc1cc2[nH]c(=S)n(CCC(=O)NCc3ccc(OC)cc3)c(=O)c2cc1OCC	DNMT1 inh 59 (no result: CASP6 VEID inh) | DNMT1 inh conf inactive | DNMT1 interf inactive
CC(=O)Nc1cc(-c2ccccc2N(C)C)cn2c(-c3ccccc3)cnc12	none (no result: Scp-1 inhibitor)
O=C(CSc1nc2ccsc2c(=O)n1CC1CCC(C(=O)O)CC1)c1ccc(F)cc1 (stereo not given)	none
COc1ccc(Cc2nc3ccc(C(=O)NCCSC)cc3o2)cc1	DNMT1 inh 55 | DNMT1 inh conf inactive | DNMT1 interf inactive
CC(C)c1onc(C(=O)NC(C)c2ccccc2)c1[N+](=O)[O-] (stereo not given)	DNMT1 inh 92 | DNMT1 inh conf inactive | DNMT1 interf inactive
CS(=O)(=O)N1CC2(C1)[C@H](c1ccccc1)[C@@H](CO)N2CCC(F)(F)F	none (no result: Scp-1 inhibitor, SUMO1 PPI mod, LMPTP block, DNMT1 inh, STEP block)
NC(=O)CSc1nnc2n(N)c(=O)c3ccccc3n12	none
CC(=O)[C@@H]1[C@@H](C)N(Cc2ccccc2)C(=O)N[C@H]1c1cccc(C(F)(F)F)c1	none
O=C(O)c1cccc(N2C(=O)c3cc([N+](=O)[O-])cc4cc([N+](=O)[O-])cc(c34)C2=O)c1	CASP6 VEID inh 45, Scp-1 inhibitor 69, DNMT1 inh 85 | DNMT1 inh conf inactive | DNMT1 interf inactive
Clc1cccc(Cc2c(-c3ccco3)nc3ccc(Br)cn23)c1	DNMT1 inh 68 (no result: Scp-1 inhibitor) | DNMT1 inh conf inactive | DNMT1 interf inactive
N#C/C(=C/c1ccc(-c2ccc([N+](=O)[O-])cc2)o1)C(=O)Nc1nc(-c2cccs2)cs1	DNMT1 inh 87 | DNMT1 inh conf inactive | DNMT1 interf inactive
COc1ccc(N2CCN(C(CNC(=O)C(=O)NCCCO)c3ccco3)CC2)cc1 (stereo not given)	none
O/N=C1/CCc2cccc3cccc1c23	none (no result: CASP6 VEID inh)
Cc1ccc(C(=O)Nn2c(N)c(S(=O)(=O)c3ccc(C)cc3)c3nc4ccccc4nc32)cc1	none (no result: CASP6 VEID inh)
CCCCNC(=O)C1(C)CCCCN1C(=O)c1ccc(F)cc1Cl (stereo not given)	none (no result: Scp-1 inhibitor)
COc1ccc(S(=O)(=O)N2CCOCC2)cc1NC(=O)c1cc(C)oc1C	DNMT1 inh 65 | DNMT1 inh conf inactive | DNMT1 interf inactive
COc1ccc(NC(=O)C2CCCN2S(=O)(=O)c2ccc(C)cc2)cc1 (stereo not given)	none (no result: CASP6 VEID inh)
COc1cc(C=NNc2ccccc2[N+](=O)[O-])cc(OC)c1OC	DNMT1 inh 53 (no result: Scp-1 inhibitor) | DNMT1 inh conf inactive | DNMT1 interf inactive
COc1ccc(O)c(C(c2c(C)[nH][nH]c2=O)c2c(C)[nH][nH]c2=O)c1	CASP6 VEID inh 72, SUMO1 PPI mod 43, DNMT1 inh 53 | DNMT1 inh conf inactive | DNMT1 interf inactive
O=S(=O)(Nc1ccc(-c2ccc(N3CCOCC3)nn2)cc1)c1ccc(Cl)c(Cl)c1	DNMT1 inh 83 | DNMT1 inh conf inactive | DNMT1 interf inactive
NC(=O)COc1ccc2oc(-c3ccccc3)cc(=O)c2c1	none
O=C(COC(=O)C1CC(=O)N(Cc2ccco2)C1)c1ccc(OC(=O)c2ccco2)cc1 (stereo not given)	Scp-1 inhibitor 81, DNMT1 inh 76 (no result: CASP6 VEID inh) | DNMT1 inh conf inactive | DNMT1 interf inactive
CSc1ccc(C2C(C#N)=C(N)Oc3c2ccc(=O)c2c(C)oc(C)c32)cc1 (stereo not given)	DNMT1 inh 74 (no result: CASP6 VEID inh) | DNMT1 inh conf inactive | DNMT1 interf inactive
CC1(C)CC(NC(=O)c2cccc(F)c2)CC(C)(C)N1	none
Cc1cc(C)n(-c2cc(N3CCOCC3)ncn2)n1	none
CCSC1=N/C(=C\c2ccc3c(c2)OCO3)C(=O)S1	none (no result: CASP6 VEID inh)
COc1ccc2c(c1)C(=O)N(c1ccccc1OC)C(=O)C2	none
